Measured values of several laboratories.
Compare with care: the assays were run in different laboratories.
EGFR: Epidermal growth factor receptor (EGFR, Homo sapiens, UniProt P00533)
Ephx2: Bifunctional epoxide hydrolase 2 (Ephx2, Mus musculus, UniProt P34914)
APC: Adenomatous polyposis coli protein (APC, Homo sapiens, UniProt P25054)
AMY1A: Alpha-amylase 1A (AMY1A, Homo sapiens, UniProt P0DUB6)

Cc1ncc(CN2CCc3ccccc3C2)c2cc(C(=O)c3ccc4c(c3)OCCO4)oc12  IC50 (EGFR; enzyme activity, inhibitor, ADP detection): 12.9 nM
O=C(Nc1ccc(-c2cccc3cccnc23)cc1)C1CCN(S(=O)(=O)c2ccccc2Cl)CC1  IC50 (Ephx2; enzyme activity, inhibitor, fluorescence): 95.9 nM
CC(C)C[C@H](NC(=O)[C@H](Cc1ccc2ccccc2c1)NC(=O)[C@H](CCC(=O)O)NC(=O)c1ccccc1)C(=O)NC1CC1c1ccccc1 (stereo partly drawn)  IC50 (APC; ligand displacement, FP): 77600 nM
Oc1ccc(/C=C/c2cc(O)cc(O)c2)cc1  IC50 (AMY1A; enzyme activity, inhibitor): > 100000 nM
CC(C)C[C@H](NC(=O)[C@H](Cc1ccc2ccccc2c1)NC(=O)[C@H](CCC(=O)O)NC(=O)c1ccnc(Cl)n1)C(=O)NC1CC1c1ccccc1 (stereo partly drawn)  IC50 (APC; ligand displacement, FP): 4270 nM
O=C(Nc1ccc(-c2cnc3ccccc3c2)cc1)C1CCN(S(=O)(=O)c2ccccc2Cl)CC1  IC50 (Ephx2; enzyme activity, inhibitor, fluorescence): 116 nM
Cc1c(Cc2ccccc2)c(=O)oc2c(C)c(OCC(=O)NN=Cc3ccco3)ccc12  IC50 (EGFR; enzyme activity, inhibitor, ATP luminescence): 559 nM
CC(C)C[C@H](NC(=O)[C@H](Cc1ccc2ccccc2c1)NC(=O)[C@H](CCC(=O)O)NC(=O)C1CCCCC1)C(=O)NC1CC1c1ccccc1 (stereo partly drawn)  IC50 (APC; ligand displacement, FP): 21900 nM
Cc1ccc2c(-c3cc4c(CN5CCN(Cc6ccccn6)CC5)cnc(C)c4o3)cc(=O)oc2c1  IC50 (Epidermal growth factor receptor (EGFR, Homo sapiens, UniProt P00533, C797S/L858R/T790M); enzyme activity, inhibitor, ADP detection): 5.77 nM
CC(C)C[C@H](NC(=O)[C@H](Cc1ccc2ccccc2c1)NC(=O)[C@H](CCC(=O)O)NC(=O)c1cccc(C(F)(F)F)c1)C(=O)NC1CC1c1ccccc1 (stereo partly drawn)  IC50 (APC; ligand displacement, FP): 10700 nM
Cc1ncc(CN2CCN(Cc3ccccn3)CC2)c2cc(C(=O)c3ccc4c(c3)OCCO4)oc12  IC50 (EGFR; enzyme activity, inhibitor, ADP detection): 40.5 nM
O=C(Nc1ccc(-c2ccc3ncccc3c2)cc1)C1CCN(S(=O)(=O)c2ccccc2Cl)CC1  IC50 (Ephx2; enzyme activity, inhibitor, fluorescence): 87.7 nM
CC(C)C[C@H](NC(=O)[C@H](Cc1ccc2ccccc2c1)NC(=O)[C@H](CCC(=O)O)NC(=O)c1ccccn1)C(=O)NC1CC1c1ccccc1 (stereo partly drawn)  IC50 (APC; ligand displacement, FP): 30200 nM
Oc1ccc([C@@H]2c3c(O)cc(O)cc3[C@@H]3c4c(cc(O)c5c4[C@@H]2[C@H](c2ccc(O)cc2)[C@H]5c2cc(O)cc4c2[C@@H](c2cc(O)cc(O)c2)[C@H](c2ccc(O)cc2)O4)O[C@H]3c2ccc(O)cc2)cc1  IC50 (AMY1A; enzyme activity, inhibitor): 5300 nM
O=C(Nc1ccc(-c2ccc3cccnc3c2)cc1)C1CCN(S(=O)(=O)c2ccccc2Cl)CC1  IC50 (Ephx2; enzyme activity, inhibitor, fluorescence): 38.2 nM
